Data taken from ChEMBL document CHEMBL5724801, “EUbOPEN Chemogenomics Library - Multiplex” (2024).
Where “and” joins values, the source holds several entries; their conditions need not be identical. Equal values may be shown once.

How the values were obtained:
[1] = system: HEK-293T; assay: Multiplex assay against HEK293T; type: toxicity, cell-based; conditions: human
Summary of the method: (§1)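 At seeding, live cells were stained with Hoechst33342, BioTracker Green Microtubule Cytoskeleton Dye, MitoTracker Red and Annexin V Alexa Fluor 680. After compound addition they were imaged on a CQ1 microscope at 37°C and 5% CO2, and CellPathfinder machine-learning gating sorted them into Hoechst high-intensity objects or normal cells, with normal cells further split into healthy, pyknosed or fragmented nuclei and pyknosed cells into mitotic or apoptotic. Tubulin, mitochondrial-mass and membrane-permeability phenotypes are given as per cents of cells with healthy nuclei.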

[2] = system: Fibroblast; assay: Multiplex assay against human fibroblast; type: toxicity, cell-based; summary of the method: as §1
[3] = 12 h, 1 µM, compound concentration 1 uM
[4] = 12 h, 10 µM, compound concentration 10 uM
[5] = 24 h, 1 µM, compound concentration 1 uM
[6] = 24 h, 10 µM, compound concentration 10 uM
[7] = 48 h, 1 µM, compound concentration 1 uM
[8] = 48 h, 10 µM, compound concentration 10 uM

For `COc1cc(/C=C(\C#N)C(=O)Nc2nnc(C(F)(F)F)s2)ccc1OCc1ccc(C(F)(F)F)cc1C(F)(F)F`, the “Population Apoptotic (%)” value [1, 3] was 10% and 12.9%, the “Population Fragmented Nuclei (%)” value [1, 3] was 2.37% and 4.7% and the “Population Hoechst High Intensity Objects (%)” value [1, 3] was 0.67% and 0%. The “Population Membrane Permeable-Phenotype (%)” value [1, 3] was 0%, the “Population Mitochondria Different-Phenotype (%)” value [1, 3] was 45.57% and 22.22% and the “Population Mitotic Cells (%)” value [1, 3] was 90% and 87.1%. For the same compound, the “Population Normal (%)” value [1, 3] was 99.33% and 100%, the “Population Pyknosed Nuclei (%)” value [1, 3] was 44.07% and 83.22% and the “Total Cell Count” value [1, 3] was 297 and 149. For the same compound, the “Population Apoptotic (%)” value [1, 4] was 7.56% and 15.32%, the “Population Fragmented Nuclei (%)” value [1, 4] was 3.37% and 4.96% and the “Population Hoechst High Intensity Objects (%)” value [1, 4] was 0%. For the same compound, the “Population Membrane Permeable-Phenotype (%)” value [1, 4] was 0%, the “Population Mitochondria Different-Phenotype (%)” value [1, 4] was 33.93% and 13.04% and the “Population Mitotic Cells (%)” value [1, 4] was 92.44% and 84.68%. For the same compound, the “Population Normal (%)” value [1, 4] was 100%, the “Population Pyknosed Nuclei (%)” value [1, 4] was 40.07% and 78.72% and the “Total Cell Count” value [1, 4] was 297 and 141. For the same compound, the “Population Apoptotic (%)” value [1, 5] was 13% and 14.66%, the “Population Fragmented Nuclei (%)” value [1, 5] was 1.79% and 2.79% and the “Population Healthy Nuclei (%)” value [1, 5] was 75.89% and 32.4%. For the same compound, the “Population Hoechst High Intensity Objects (%)” value [1, 5] was 0.22% and 0%, the “Population Membrane Permeable-Phenotype (%)” value [1, 5] was 1.18% and 0% and the “Population Mitochondria Different-Phenotype (%)” value [1, 5] was 13.82% and 22.41%. For the same compound, the “Population Mitotic Cells (%)” value [1, 5] was 87% and 85.34%, the “Population Normal (%)” value [1, 5] was 99.78% and 100% and the “Population Pyknosed Nuclei (%)” value [1, 5] was 22.32% and 64.8%. For the same compound, the “Population Tubulin-Different-Phenotype (%)” value [1, 5] was 11.47% and 13.79%, the “Total Cell Count” value [1, 5] was 449 and 179 and the “Population Apoptotic (%)” value [1, 6] was 11.22% and 19.54%. The “Population Fragmented Nuclei (%)” value [1, 6] was 0.62% and 1.78%, the “Population Healthy Nuclei (%)” value [1, 6] was 79% and 46.75% and the “Population Hoechst High Intensity Objects (%)” value [1, 6] was 0% and 0.59%. The “Population Membrane Permeable-Phenotype (%)” value [1, 6] was 0.79% and 1.27%, the “Population Mitotic Cells (%)” value [1, 6] was 88.78% and 80.46% and the “Population Normal (%)” value [1, 6] was 100% and 99.41%. For the same compound, the “Population Pyknosed Nuclei (%)” value [1, 6] was 20.37% and 51.48%, the “Population Tubulin-Different-Phenotype (%)” value [1, 6] was 9.47% and 5.06% and the “Total Cell Count” value [1, 6] was 481 and 170. The “Population Apoptotic (%)” value [1, 7] was 10.37% and 13.92%, the “Population Fragmented Nuclei (%)” value [1, 7] was 1.93% and 3.61% and the “Population Healthy Nuclei (%)” value [1, 7] was 85.65% and 55.67%. For the same compound, the “Population Hoechst High Intensity Objects (%)” value [1, 7] was 0.09% and 1.52%, the “Population Membrane Permeable-Phenotype (%)” value [1, 7] was 4.73% and 1.85% and the “Population Mitochondria Different-Phenotype (%)” value [1, 7] was 13.1% and 24.07%. The “Population Mitotic Cells (%)” value [1, 7] was 89.63% and 86.08%, the “Population Normal (%)” value [1, 7] was 99.91% and 98.48% and the “Population Fragmented Nuclei (%)” value [1, 8] was 1.97% and 2.88%. The “Population Healthy Nuclei (%)” value [1, 8] was 88.86% and 79.5%, the “Population Hoechst High Intensity Objects (%)” value [1, 8] was 0% and 2.11% and the “Population Membrane Permeable-Phenotype (%)” value [1, 8] was 4.71% and 1.81%. For the same compound, the “Population Mitochondria Different-Phenotype (%)” value [1, 8] was 9.16% and 21.72%, the “Population Mitotic Cells (%)” value [1, 8] was 88.79% and 63.27% and the “Population Normal (%)” value [1, 8] was 100% and 97.89%. The “Population Pyknosed Nuclei (%)” value [1, 8] was 9.16% and 17.63%, the “Population Healthy Nuclei (%)” value [2, 3] was 58.16% and 84.16% and the “Population Hoechst High Intensity Objects (%)” value [2, 3] was 0%. The “Population Membrane Permeable-Phenotype (%)” value [2, 3] was 2.63% and 2.94%, the “Population Mitochondria Different-Phenotype (%)” value [2, 3] was 3.51% and 3.53% and the “Population Mitotic Cells (%)” value [2, 3] was 97.5% and 65%. For the same compound, the “Population Normal (%)” value [2, 3] was 100%, the “Population Pyknosed Nuclei (%)” value [2, 3] was 20.41% and 9.9% and the “Population Tubulin-Different-Phenotype (%)” value [2, 3] was 14.04% and 8.24%. The “Total Cell Count” value [2, 3] was 196 and 202, the “Population Apoptotic (%)” value [2, 4] was 13.04% and 12.12% and the “Population Fragmented Nuclei (%)” value [2, 4] was 7.14% and 5.21%. The “Population Healthy Nuclei (%)” value [2, 4] was 67.58% and 79.15%, the “Population Hoechst High Intensity Objects (%)” value [2, 4] was 0% and the “Population Membrane Permeable-Phenotype (%)” value [2, 4] was 4.07% and 1.2%. The “Population Mitochondria Different-Phenotype (%)” value [2, 4] was 8.13% and 4.79%, the “Population Mitotic Cells (%)” value [2, 4] was 86.96% and 87.88% and the “Population Normal (%)” value [2, 4] was 100%. The “Population Pyknosed Nuclei (%)” value [2, 4] was 25.27% and 15.64%, the “Population Tubulin-Different-Phenotype (%)” value [2, 4] was 7.32% and 18.56% and the “Total Cell Count” value [2, 4] was 182 and 211. For the same compound, the “Population Apoptotic (%)” value [2, 5] was 9.09% and 25%, the “Population Fragmented Nuclei (%)” value [2, 5] was 17.05% and 6.05% and the “Population Healthy Nuclei (%)” value [2, 5] was 67.74% and 86.51%. For the same compound, the “Population Hoechst High Intensity Objects (%)” value [2, 5] was 0%, the “Population Membrane Permeable-Phenotype (%)” value [2, 5] was 5.44% and 3.23% and the “Population Mitochondria Different-Phenotype (%)” value [2, 5] was 4.76% and 1.61%. For the same compound, the “Population Mitotic Cells (%)” value [2, 5] was 90.91% and 75%, the “Population Normal (%)” value [2, 5] was 100% and the “Population Pyknosed Nuclei (%)” value [2, 5] was 15.21% and 7.44%. The “Population Tubulin-Different-Phenotype (%)” value [2, 5] was 14.97% and 9.14%, the “Total Cell Count” value [2, 5] was 217 and 215 and the “Population Apoptotic (%)” value [2, 6] was 9.09% and 23.53%. The “Population Fragmented Nuclei (%)” value [2, 6] was 4.46% and 6.64%, the “Population Healthy Nuclei (%)” value [2, 6] was 79.21% and 85.31% and the “Population Hoechst High Intensity Objects (%)” value [2, 6] was 0%. For the same compound, the “Population Membrane Permeable-Phenotype (%)” value [2, 6] was 3.75% and 3.33%.
